From PubChem
UCH37 inh: inhibitors of human UCH37 deubiquitinase, primary screen, biochemical, Ub-AMC cleavage, fluorescence; Ubiquitin carboxyl-terminal hydrolase isozyme L5 (Homo sapiens), Q9Y5K5; purified proteasome/UCH37; inhibition, % (no concentration beside the values); hit rate 0.33% among 330,000;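 active = mean inhibition over replicate wells above about 20%, limit read from the data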
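Material: Human UCH37 enzyme supplied as purified proteasome complex | Schedule: 30 min compound-proteasome preincubation then 25 min substrate reaction, room temperature | Detection: AMC fluorescence from Ub-AMC cleavage, excitation 355 nm, emission 460 nm | Benchmarks: Wells without proteasome as full block, compound-free enzyme plus substrate as uninhibited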
Arr AP2 block: inhibitors of beta-arrestin/AP2 binding, primary screen, biochemical, GPCR trafficking, flow cytometry | FITC-arrestin peptide / GST-AP2 beads; AP2 beta2 appendage carries R879A mutation | inhibition, % at 10 µM | hit rate 0.31% among 340,000 | AID 504490, 2011;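 active = inhibition above a set limit, near 3 SD of compounds lacking own fluorescence, cut at about 54% in these data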
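Material – AP2 appendage R879A on GSH beads · Buffer or medium – PBS with 0.05% Tween 20 and 0.1% BSA · Probe or stimulus – fluorescein-tagged arrestin peptide at 50 nM final · Incubation – compound with beads 12 min RT, then probe 1 h RT · Detection – high-throughput flow cytometry of beads, ex 488, em 535 nm · Evaluation – percent response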
A3A deaminase: APOBEC3A ssDNA deaminase inhibitors, primary screen, selectivity assay for APOBEC3G inhibitor project, biochemical, FAM/TAMRA oligo cleavage fluorescence. recombinant A3A, FAM/TAMRA ssDNA deamination fluorescence. inhibition, % at 20 µM. hit rate 0.41% among 330,000;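 active = at least 40% inhibition at 20 µM here, with at most 30% in a related deaminase screen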
PolyA inhibitor: polyadenylation inhibitors in yeast reporter cells, primary screen, luminescence, S. cerevisiae; S. cerevisiae SKY197-pL101 polyadenylation reporter, beta-gal luminescence; efflux-impaired pdr1/pdr3 knockout yeast; score 100 = 6 SD above DMSO; activity score, % at 12 µM; hit rate 0.02% among 300,000;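 active = lowest replicate activity score at least 50, where 100 means six control SD above control mean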;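 note: yeast exposed to compound for 9 h at 30 °C; higher score means more reporter readthrough which indicates perturbed polyadenylation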
AHR activator: AHR activators, primary screen, cell-based, luminescence, luciferase reporter, human. activation, % at 5 µM. AHR-responsive luciferase reporter cells. hit rate 2.5% among 320,000. AID 2796, 2010. Aryl hydrocarbon receptor (Homo sapiens), P35869; in the data active = activation above about 47%
Target sequence (P35869 whole entry, looked up): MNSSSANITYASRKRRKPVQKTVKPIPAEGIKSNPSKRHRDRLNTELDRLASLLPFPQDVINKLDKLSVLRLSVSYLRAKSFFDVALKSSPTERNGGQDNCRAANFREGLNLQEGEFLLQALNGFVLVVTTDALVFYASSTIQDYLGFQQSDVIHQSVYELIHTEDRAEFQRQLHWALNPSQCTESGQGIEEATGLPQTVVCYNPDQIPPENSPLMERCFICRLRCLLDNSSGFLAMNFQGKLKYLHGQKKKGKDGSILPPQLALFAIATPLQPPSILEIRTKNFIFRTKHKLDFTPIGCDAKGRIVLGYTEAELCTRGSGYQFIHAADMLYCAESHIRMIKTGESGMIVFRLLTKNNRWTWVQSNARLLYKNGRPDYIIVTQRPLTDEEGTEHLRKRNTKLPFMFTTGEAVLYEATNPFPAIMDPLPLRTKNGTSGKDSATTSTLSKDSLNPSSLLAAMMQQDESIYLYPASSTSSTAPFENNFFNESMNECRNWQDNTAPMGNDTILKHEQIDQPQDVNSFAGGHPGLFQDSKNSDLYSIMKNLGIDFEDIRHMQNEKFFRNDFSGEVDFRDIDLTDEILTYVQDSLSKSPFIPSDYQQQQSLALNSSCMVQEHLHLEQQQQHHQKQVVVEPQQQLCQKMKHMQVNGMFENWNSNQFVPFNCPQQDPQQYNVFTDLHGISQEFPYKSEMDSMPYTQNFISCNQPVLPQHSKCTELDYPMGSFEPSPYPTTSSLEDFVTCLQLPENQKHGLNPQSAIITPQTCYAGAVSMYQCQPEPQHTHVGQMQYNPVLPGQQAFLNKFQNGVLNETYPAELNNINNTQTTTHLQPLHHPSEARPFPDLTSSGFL
A3G deaminase: APOBEC3G DNA deaminase inhibitors, primary screen, biochemical, fluorescence, single-stranded DNA substrate, uHTS. recombinant A3G, ssDNA deamination FAM/TAMRA fluorescence. inhibition, % at 20 µM. hit rate 0.28% among 330,000;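 active = inhibition of at least 40% at 20 µM, with no more than 30% in the related APOBEC3A deaminase screen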
AHR act cf: AHR activators, confirmation, cell-based, luminescence, luciferase reporter, human; shares compounds with AHR activator; human cells, AHR-responsive luciferase reporter; activation, % at 9 µM; hit rate 87% among 2,300; in the data active = activation above about 49%;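 note: HepG2 hepatoma cells carrying a DRE-driven firefly luciferase reporter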
PXR act counter: human PXR activators, counter-screen for AHR activator project, cell-based, luciferase luminescence; shares compounds with AHR activator; cell-based PXR reporter; activation, % at 11.6 µM; hit rate 88% among 2,300; AID 434939, 2010; in the data active = activation above about 11%;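 note: human hepatoma DPX-2 cells expressing full-length human PXR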
Large screens that a line does not name were inactive (follow-up assays come after a bar, where shown). Sampled rows, rich in hits. Any-hit rate of the full collection: about 3.4%.

Cc1ccc(-n2c(C)n[nH]c2=S)cc1	none (no result: A3A deaminase, A3G deaminase)
NC1=NC(=Nc2ccc(Br)cc2)c2ccccc21	AHR activator 88.2 | AHR act cf inactive | PXR act counter 14.8
N#CCON=C(c1ccccc1)c1ccncc1	none (no result: Arr AP2 block, A3A deaminase, PolyA inhibitor, AHR activator, A3G deaminase)
Cn1ccnc1SCc1nc2c(cnn2-c2ccccc2)c(=O)[nH]1	AHR activator 81.6 | AHR act cf 84.6 | PXR act counter 16.0
O=C(CSc1nc2cc(Cl)ccc2s1)NCc1ccc2c(c1)OCO2	AHR activator 108 | AHR act cf 82 | PXR act counter 34
O=C(Cn1nnc(-c2ccccc2)n1)NN=Cc1cc([N+](=O)[O-])ccc1O	none (no result: Arr AP2 block, A3A deaminase, PolyA inhibitor, AHR activator, A3G deaminase)
O=C(NCCN1C(=O)C2C3C=CC(C3)C2C1=O)N1CCCCC1 (stereo not drawn)	AHR activator 91.9 | AHR act cf inactive | PXR act counter 21.1
O=C(NCCN1CCOCC1)c1cc(-c2ccccc2)on1	none
O=[N+]([O-])c1cc(-c2nc(-c3ccncc3)no2)cc([N+](=O)[O-])c1	AHR activator 90 | AHR act cf 72
CCNc1nc(CC)nc2c1oc1ccccc12	none
COc1cc(NC(=O)C/C(C)=N/NC(=O)C(=O)NC2CCCCC2)c(OC)cc1Cl	AHR activator 96.6 (no result: UCH37 inh) | AHR act cf inactive | PXR act counter inactive
Cc1c(C(=O)NCCCN2CCOCC2)oc2c1C1(CCC2)SCCS1	AHR activator 109.4 | AHR act cf 94.6 | PXR act counter 180.5
COc1ccc(/C=N/Nc2nc(N)cc(Cl)n2)cc1OC	AHR activator 89 (no result: UCH37 inh) | AHR act cf 72 | PXR act counter 16
N#Cc1c(-c2cccs2)cc(-c2cccnc2)nc1N	AHR activator 101.7 | AHR act cf 129.5 | PXR act counter 27.8
CC(=O)Nc1ccc(NC(=O)CSc2ncc(C(=O)Nc3ccc(F)cc3)c(=O)n2C)cc1	AHR activator 98 | AHR act cf 127 | PXR act counter 21
COc1ccccc1NC(=O)/C=C1\NC(=O)CS1	none
Nc1c(C(=O)c2ccccc2)oc2ccc([N+](=O)[O-])cc12	none
COc1ccc(Nc2c(-c3ccc(OC)cc3)nc3cnccn23)cc1	none
Cc1ccc(C(=O)c2oc3ccccc3c2N)cc1	AHR activator 113 | AHR act cf 138 | PXR act counter 22
CC(C)NC(=O)COc1ccc(S(=O)(=O)N2CCCC2)cc1	AHR activator 87.0 | AHR act cf inactive | PXR act counter 15.6
CN(C)CCCN1C(=O)c2cccc3cccc(c23)C1=O	AHR activator 141.0 | AHR act cf 162.7
OC1CCN(c2c3c(nc4cc(-c5cccc(F)c5)nn24)CCCC3)CC1	none
C/C(CC(=O)Nc1cc(Cl)ccc1Cl)=N\NC(=O)c1ccco1	AHR activator 91.3 (no result: UCH37 inh) | AHR act cf inactive | PXR act counter 15.9
C/C(=N\OC(=O)NC(C)C)c1sc(-c2ccc(Cl)cc2)nc1C	AHR activator 109.3 (no result: UCH37 inh) | AHR act cf 104.2 | PXR act counter 16.7
CCOC(=O)C1=C(COC(=O)COc2ccccc2C=O)NC(=O)NC1C (stereo not drawn)	none (no result: PolyA inhibitor)
